Assay [1] can be described thus: Selectivity ratio to IC50 of HL60 cells and EC50, anti-HIV activity of MT-4 cells. The class given is functional, HL-60. The method, boiled down: (§1)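 Selectivity ratio is the cytotoxic IC50 (MT4 or HL60 cells, […]) divided by the anti-HIV-1 EC50 from P24 ELISA or RT assay in infected MT4 cells.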
The test system of assay [2] is MT4. As to the kind of experiment: AntiHIV-1 activity measured in MT-4 cells at 5 to 6 different concentrations, using the reverse transcriptase (RT) assay. The class given is functional, cell-based. The following applies: Homo sapiens. The method, boiled down: (§2)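 MT4 cells infected with HIV-1 at 200 TCID50 per 10^6 cells, adsorbed 1 h at 37 °C, 5% CO2, washed, resuspended at 10^6 cells/3 mL. Compounds added immediately at five to six concentrations. After 5 days at 37 °C, cell-free supernatant assayed for P24 core antigen by ELISA kit or for RT activity. EC50 from median-effect plot analysis against untreated infected controls.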

The test system of assay [3] is MT4. As to the kind of experiment: AntiHIV-1 activity measured in MT-4 cells at 5 to 6 different concentrations, using the P24 antigen enzyme-linked immunosorbent assay (ELISA). The class given is functional, cell-based. The following applies: Homo sapiens. The method, boiled down:
as §2

Assay [4] relates to MT4. As to the kind of experiment: Cytotoxicity was tested in MT-4 cells by the XTT-microculture tetrazolium assay. The class given is functional, cell-based. The following applies: Homo sapiens. In outline: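 MT4 cells exposed in duplicate in 96-well plates to at least five concentrations for 4 days. PMS-XTT (0.075 mM PMS with 1 mg/mL XTT in serum-free medium) added, then 6 h at 37 °C before reading. IC50 derived by median-effect plot analysis.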
On the technique in general: Formazan colour is commonly taken as a measure of viable cells.

Another assay relates to HL-60. As to the kind of experiment: Cytotoxicity was tested in HL60 cells by the trypan blue exclusion assay. The format is functional, cell-based. The following applies: Homo sapiens. The method, boiled down:
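HL60 cells exposed to at least five compound concentrations plus no-drug control, in duplicate in 96-well plates. Growth inhibition counted by trypan blue exclusion on a hemocytometer. IC50 derived by median-effect plot analysis.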

The nature of assay [5]: Selectivity ratio to IC50 of MT4 cells and EC50, anti-HIV activity of MT-4 cells. The format is functional. In outline:
as §1

pEC50, pIC50: −log10 of the molar value. Values joined by “and” are separate entries in the source; they are usually repeats but may differ in a detail not shown here. Equal values may be shown once.

Results on four molecules are retold here after ChEMBL document CHEMBL1124868, “Synthesis and anti-HIV-1 activity of 2'-"up"-fluoro analogues of active anti-AIDS nucleosides 3'-azido-3'-deoxythymidine (AZT) and 2',3'-dideoxycytidine (DDC)” (J Med Chem, 1990).

Consider `Nc1ccn([C@@H]2O[C@H](CO)C[C@@H]2F)c(=O)n1`, for which the Selectivity ratio in assay [1] was 266 and 278; in assay [5] it was 328 and 343. Further, the pEC50 (commonly −log10 of the EC50, conventionally taken in molar units) in the assay on MT4 [2] is 5.60; in the assay on MT4 [3], 5.58. The results for the pIC50 with MT4 [4] and in the assay with HL-60 were 2.83 and 3.15, respectively.

Turning to `Cc1cn([C@H]2C[C@H](N=[N+]=[N-])[C@@H](CO)O2)c(=O)[nH]c1=O` [ZIDOVUDINE], the Selectivity ratio is 16000 and 21333 in assay [1]; 8833 and 11778 in assay [5]. For the same molecule, the figures for the negative-log EC50 (pEC50) in the assay on MT4 [2] and in the assay with MT4 [3] were 8.35 and 8.22, respectively. Moreover, in the assay with HL-60, the pIC50 – broadly, −log10 of the IC50, conventionally taken in molar units – was 4.02.

As for `Nc1ccn([C@H]2CC[C@@H](CO)O2)c(=O)n1` [ZALCITABINE], the Selectivity ratio is 424 and 417 in assay [1]; 1326 and 1304 in assay [5]. The results for the pEC50 in the assay with MT4 [2] and in the assay on MT4 [3] were 6.62 and 6.63, respectively. Also, the pIC50 in the assay on HL-60 was 4.00.

For `Cc1cn([C@@H]2O[C@H](CO)[C@@H](N=[N+]=[N-])[C@H]2F)c(=O)[nH]c1=O`, the Selectivity ratio in assay [1] was 2.62 and 4.27; in assay [5], 1.26 and 2.06. Also, the pEC50 in the assay on MT4 [2] was 3.99; in the assay with MT4 [3], 3.77. The pIC50 in the assay with HL-60 was 3.36.
